From ChEMBL document CHEMBL1135495, “New p-methylsulfonamido phenylethylamine analogues as class III antiarrhythmic agents: design, synthesis, biological assay, and 3D-QSAR analysis” (2002)

Key:
[1] = organism: Cavia porcellus; experiment: (§1) Percent change for delaying effective refractory period (ERP) in guinea pig at 10e-5 M concentration; type: functional
Outline: (§2)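 Isolated atria, left atria preloaded 10 mN and paced at 1 s⁻¹ with square-wave pulses at twice-threshold voltage. ERP was measured by paired electrical stimulation after a 1 h Tyrode's equilibration with washouts every 15 min. Drug was added cumulatively at 15 min intervals, with final concentrations rising geometrically. ERP was read 10 min after each addition.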

[2] = organism: Cavia porcellus; experiment: Percent change of force of constriction measured in guinea pig at 10e-5 M concentration; type: functional
Outline: (§3)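 Left atria under 10 mN preload, driven at 1 s⁻¹ by square-wave pulses at twice-threshold voltage. Isometric contractions were recorded via a strain gauge after a 1 h Tyrode's equilibration. Cumulative drug additions were made every 15 min, with final concentrations rising geometrically. The inotropic effect was determined 10 min after each addition.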

[3] = organism: Cavia porcellus; experiment: Percent change in heart rate measured in guinea pig at 10e-5 M concentration; type: functional
Outline: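 Spontaneously beating right atria, with contractions recorded in parallel to give beating rate. Tissue equilibrated 1 h in Tyrode's, washed every 15 min. Drug was added to the bath cumulatively at 15 min intervals in geometrically increasing final concentrations. The chronotropic effect was read 10 min after each addition.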

[4] = organism: Cavia porcellus; experiment: Effective concentration for delaying effective refractory period (ERP) 10 ms in guinea pig; type: functional; outline: as §2
[5] = organism: Cavia porcellus; experiment: Effective concentration for delaying effective refractory period (ERP) 10 ms in guinea pig; N means No effect at 10E-5 M; type: functional; outline: as §2
[6] = organism: Cavia porcellus; experiment: Percent change for delaying effective refractory period (ERP) in guinea pig at 10e-5 M concentration; N means No effect.; type: functional; outline: as §2
[7] = organism: Cavia porcellus; experiment: as §1; type: functional, organism-based; outline: as §2
[8] = organism: Cavia porcellus; experiment: Percent change of force of constriction measured in guinea pig at 10e-5 M concentration; Nf means No effect.; type: functional; outline: as §3
[9] = organism: Cavia porcellus; experiment: Percent change of force of constriction measured in guinea pig at 10e-5 M concentration; N means No effect.; type: functional; outline: as §3
[10] = organism: Cavia porcellus; experiment: No effect was observed for ERP at 10x (10e-5) M concentration; N means No effect at 10E-5 M; type: functional; outline: as §2

Row | Compound | Delta ERP [1] [%] | Delta FC [2] [%] | Delta HR [3] [%] | C [4] [µM] | N [5] | N [6] | N [7] | N [8] | N [9] | N [10]
1 | COc1ccc(CN(CCc2ccc(N(S(C)(=O)=O)S(C)(=O)=O)cc2)Cc2ccccc2)cc1 | 9.09 | -20 | -27.3 | 0.79 | – | – | – | – | – | –
2 | C=CCN(CCOc1cccc2ccccc12)CCc1ccc(N(S(C)(=O)=O)S(C)(=O)=O)cc1 | – | 16.7 | -8.33 | – | No effect | No effect | – | – | – | –
3 | CS(=O)(=O)Nc1ccc(CCN(CCOc2ccc(NS(C)(=O)=O)cc2)Cc2ccc(Cl)cc2)cc1 | 9.29 | 20 | -40.6 | 0.037 | – | – | – | – | – | –
4 | CN(CCc1ccc(NS(C)(=O)=O)cc1)Cc1ccc(Cl)cc1 | 7.06 | 8.33 | -14.5 | 2.24 | – | – | – | – | – | –
5 | CC(=O)N(CCOc1cccc2ccccc12)CCc1ccc(NS(C)(=O)=O)cc1 | 58.4 | -37.9 | -46.2 | 0.05 | – | – | – | – | – | –
6 | CS(=O)(=O)Nc1ccc(CCN(CCOc2ccc(NS(C)(=O)=O)cc2)S(C)(=O)=O)cc1 | – | 16.7 | -18.8 | – | No effect at 10E-5 M | – | No effect at 10E-5 M | – | – | –
7 | CN(CCc1ccc(N(S(C)(=O)=O)S(C)(=O)=O)cc1)C1CCCCC1 | 6.24 | – | -8.36 | 4.39 | – | – | – | No effect | – | –
8 | CN(CCc1ccc(NS(C)(=O)=O)cc1)Cc1ccccc1 | 12.2 | 16.7 | -20 | 0.372 | – | – | – | – | – | –
9 | CS(=O)(=O)Nc1ccc(CCN(CCOc2ccc(NS(C)(=O)=O)cc2)Cc2ccccc2)cc1 | 17.5 | 24.8 | -32 | 0.016 | – | – | – | – | – | –
10 | COc1ccc(CN(CCc2ccc(NS(C)(=O)=O)cc2)C(=O)c2ccccc2)cc1 | 6.33 | 33.3 | -3.7 | 6.18 | – | – | – | – | – | –
11 | COc1ccccc1CN(C)CCc1ccc(NS(C)(=O)=O)cc1 | 15.6 | 38.3 | -26.7 | 0.155 | – | – | – | – | – | –
12 | CN(CCOc1cccc2ccccc12)CCc1ccc(N(S(C)(=O)=O)S(C)(=O)=O)cc1 | 12 | – | -20.7 | 0.203 | – | – | – | – | No effect | –
13 | CS(=O)(=O)N(c1ccc(CCN(Cc2ccccc2)Cc2ccccc2)cc1)S(C)(=O)=O | 9.56 | – | -16 | 0.653 | – | – | – | – | No effect | –
14 | CS(=O)(=O)N(c1ccc(CCN(CCOc2cccc3ccccc23)Cc2ccccc2)cc1)S(C)(=O)=O | – | 25 | -17.9 | – | – | No effect | – | – | – | No effect
15 | COc1ccc(CN(CCc2ccc(NS(C)(=O)=O)cc2)C(C)=O)cc1 | – | 14.3 | -18.2 | – | No effect | No effect | – | – | – | –
16 | Cc1ccc(CN(CCc2ccc(N(S(C)(=O)=O)S(C)(=O)=O)cc2)Cc2ccccc2)cc1 | 5.71 | 25 | 16 | 0.62 | – | – | – | – | – | –
17 | CS(=O)(=O)N(c1ccc(CCN(Cc2ccccc2)Cc2ccc3c(c2)OCO3)cc1)S(C)(=O)=O | 9.46 | -20 | -18.3 | 0.38 | – | – | – | – | – | –
18 | CS(=O)(=O)Nc1ccc(CCNCCOc2ccc(NS(C)(=O)=O)cc2)cc1 [N-DESMETHYLDOFETILIDE] | 9.39 | 33.7 | -23.8 | 0.023 | – | – | – | – | – | –

Row | Compound | Delta ERP [1] [%] | Delta FC [2] [%] | Delta HR [3] [%] | C [4] [µM] | N [5] | N [6] | N [7] | N [8] | N [9] | N [10]
19 | CS(=O)(=O)Nc1ccc(CCN(Cc2ccccc2)Cc2ccc(Cl)cc2)cc1 | 14.5 | 25 | 16 | 1.05 | – | – | – | – | – | –
20 | COc1ccccc1CN(CCc1ccc(NS(C)(=O)=O)cc1)Cc1ccccc1 | 10.9 | -14.3 | -28.2 | 0.141 | – | – | – | – | – | –
21 | C=CCN(CCOc1cccc2ccccc12)CCc1ccc(NS(C)(=O)=O)cc1 | 9.77 | 16.7 | -15.2 | 0.315 | – | – | – | – | – | –
22 | CS(=O)(=O)Nc1ccc(CCN(Cc2ccccc2)Cc2ccccc2)cc1 | 16.1 | – | -25 | 0.27 | – | – | – | – | No effect | –
23 | CS(=O)(=O)Nc1ccc(CCN(CCOc2ccc(NS(C)(=O)=O)cc2)C(=O)c2ccccc2)cc1 | 19 | 25 | -28.4 | 0.039 | – | – | – | – | – | –
24 | CN(CCc1ccc(NS(C)(=O)=O)cc1)Cc1ccc2c(c1)OCO2 | 6.16 | 17.2 | -15.3 | 0.89 | – | – | – | – | – | –
25 | Cc1ccc(CN(C)CCc2ccc(N(S(C)(=O)=O)S(C)(=O)=O)cc2)cc1 | 12.6 | -11.8 | -15.4 | 0.953 | – | – | – | – | – | –
26 | CN(CCOc1ccc(NS(C)(=O)=O)cc1)CCc1ccc(NS(C)(=O)=O)cc1 [DOFETILIDE] | 24 | 17.1 | -30 | 0.011 | – | – | – | – | – | –
27 | CN(CCOc1cccc2ccccc12)CCc1ccc(NS(C)(=O)=O)cc1 | 20.2 | 20.3 | -28.5 | 0.293 | – | – | – | – | – | –
28 | CS(=O)(=O)Nc1ccc(CCN(CCOc2cccc3ccccc23)C(=O)c2ccccc2)cc1 | 5.33 | 33.3 | -20 | 8.67 | – | – | – | – | – | –
29 | CS(=O)(=O)Nc1ccc(CCN(CCOc2ccc(NS(C)(=O)=O)cc2)CCOc2ccc(NS(C)(=O)=O)cc2)cc1 | 13.5 | 20 | -26.7 | 0.383 | – | – | – | – | – | –
30 | COc1ccc(CN(CCc2ccc(NS(C)(=O)=O)cc2)Cc2ccc(Cl)cc2)cc1 | 19.3 | 15 | -9.09 | 0.068 | – | – | – | – | – | –
31 | CN(CCc1ccc(NS(C)(=O)=O)cc1)C1CCCCC1 | 6.45 | 8.33 | -8 | 4.79 | – | – | – | – | – | –
32 | C=CCN(CCOc1ccc(NS(C)(=O)=O)cc1)CCc1ccc(NS(C)(=O)=O)cc1 | 12.4 | – | -5.26 | 0.267 | – | – | – | – | No effect | –
33 | CS(=O)(=O)Nc1ccc(CCN(CCOc2cccc3ccccc23)Cc2ccccc2)cc1 | – | 25 | -31.8 | – | No effect | No effect | – | – | – | –
34 | COc1ccc(CN(CCOc2ccc(NS(C)(=O)=O)cc2)CCc2ccc(NS(C)(=O)=O)cc2)cc1 | 12.1 | 14.3 | -25.8 | 0.21 | – | – | – | – | – | –
35 | COc1ccc(CN(C)CCc2ccc(N(S(C)(=O)=O)S(C)(=O)=O)cc2)cc1 | 8.7 | 25 | -19.2 | 1.17 | – | – | – | – | – | –
36 | CC(=O)N(CCOc1ccc(NS(C)(=O)=O)cc1)CCc1ccc(NS(C)(=O)=O)cc1 | 16.9 | 17.5 | -20.6 | 0.021 | – | – | – | – | – | –
